Converted amounts (≈) assume the structure as drawn.
What was measured:
Staphylococcus aureus [1] = experiment: Antibacterial activity against Staphylococcus aureus ATCC 6538 after 18 hrs; assay type: functional; details: ATCC 6538, 18 h
Outline: (§1)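 Broth microdilution in Nutrient Broth No. 2; stocks in ethanol diluted to 0.01–128 µg/ml (triclosan) or 0.25–256 µg/ml (glycosides). Overnight 37 °C NB2 cultures diluted 1 in 10^4 in saline and added to the dilutions. Incubation at 37 °C with agitation, OD read every 15 min; MIC is the lowest concentration preventing any OD rise after 18 h.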

Staphylococcus aureus [2] = experiment: Antibacterial activity against Staphylococcus aureus ATCC 6538P after 18 hrs; assay type: functional; outline: as §1
Staphylococcus aureus [3] = experiment: Antibacterial activity against Staphylococcus aureus ATCC 9144 after 18 hrs; assay type: functional; details: ATCC 9144, 18 h; outline: as §1
Staphylococcus aureus [4] = experiment: Antibacterial activity against Staphylococcus aureus ATCC 25923 after 18 hrs; assay type: functional; details: ATCC 25923, 18 h; outline: as §1
Staphylococcus aureus [5] = experiment: Antibacterial activity against Staphylococcus aureus ATCC 29213 after 18 hrs; assay type: functional; details: ATCC 29213, 18 h; outline: as §1
Staphylococcus aureus [6] = experiment: Antibacterial activity against Staphylococcus aureus NCTC 13758 after 18 hrs; assay type: functional; details: NCTC 13758, 18 h; outline: as §1
Staphylococcus aureus [7] = experiment: Antibacterial activity against Staphylococcus aureus OCC 104 after 18 hrs; assay type: functional; details: OCC 104, 18 h; outline: as §1
Staphylococcus aureus [8] = experiment: Antibacterial activity against Staphylococcus aureus OCC 106 after 18 hrs; assay type: functional; details: OCC 106, 18 h; outline: as §1
[9] = system: Staphylococcus epidermidis; experiment: Antibacterial activity against Staphylococcus epidermidis 155 after 18 hrs; assay type: functional; details: Staphylococcus epidermidis, 155, 18 h; outline: as §1
[10] = system: Staphylococcus epidermidis; experiment: Antibacterial activity against Staphylococcus epidermidis ATCC 12228 after 18 hrs; assay type: functional; details: ATCC 12228, 18 h; outline: as §1
[11] = system: Staphylococcus epidermidis; experiment: Antibacterial activity against Staphylococcus epidermidis ATCC 14990 after 18 hrs; assay type: functional; details: ATCC 14990, 18 h; outline: as §1
[12] = system: Staphylococcus haemolyticus; experiment: Antibacterial activity against Staphylococcus haemolyticus OCC 2223 after 18 hrs; assay type: functional; details: OCC 2223, 18 h
Outline: (§2)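 Broth microdilution in Nutrient Broth No. 2. Ethanol stocks were diluted in broth to 0.01–128 µg/ml for triclosan and 0.25–256 µg/ml for glycosides. Overnight 37°C NB2 cultures were diluted 1 in 10^4 in saline and added to the wells. Plates were incubated at 37°C with OD read every 15 min after agitation. MIC was the lowest concentration giving no OD increase at 18 h.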

[13] = system: Staphylococcus saprophyticus; experiment: Antibacterial activity against Staphylococcus saprophyticus ATCC 15305 after 18 hrs; assay type: functional; details: ATCC 15305, 18 h; outline: as §2
Streptococcus agalactiae = experiment: Antibacterial activity against Streptococcus agalactiae OCC 182 after 18 hrs; assay type: functional; details: OCC 182, 18 h; outline: as §2
Streptococcus pneumoniae [14] = experiment: Antibacterial activity against Streptococcus pneumoniae 6305 after 18 hrs; assay type: functional; details: Streptococcus pneumoniae, 6305, 18 h; outline: as §2
Streptococcus pneumoniae [15] = experiment: Antibacterial activity against Streptococcus pneumoniae ATCC 49619 after 18 hrs; assay type: functional; details: ATCC 49619, 18 h; outline: as §2
Streptococcus pyogenes = experiment: Antibacterial activity against Streptococcus pyogenes ATCC 19615 after 18 hrs; assay type: functional; details: ATCC 19615, 18 h; outline: as §2
Streptococcus viridans = experiment: Antibacterial activity against Streptococcus viridans OCC 234 after 18 hrs; assay type: functional; details: OCC 234, 18 h; outline: as §2
[16] = system: Salmonella enterica subsp. enterica serovar Abony; experiment: Antibacterial activity against Salmonella enterica subspecies enterica serotype Abony NCTC 6017 after 18 hrs; assay type: functional; details: NCTC 6017, 18 h; outline: as §1
[17] = Antibacterial activity against Salmonella enterica subspecies enterica serotype Arizonae OCC 706 after 18 hrs; assay type: functional, Salmonella enterica subsp. enterica serovar Arizonae; details: OCC 706, 18 h; outline: as §1
[18] = Antibacterial activity against Salmonella enterica subspecies enterica serotype Dublin OCC 627 after 18 hrs; assay type: functional, Salmonella enterica subsp. enterica serovar Dublin; details: OCC 627, 18 h; outline: as §1
Salmonella enteritidis = experiment: Antibacterial activity against Salmonella enterica subspecies enterica serotype Enteritidis 13076 after 18 hrs; assay type: functional, Salmonella enterica subsp. enterica serovar Enteritidis; details: Salmonella enterica, 13076, 18 h; outline: as §1
[19] = Antibacterial activity against Salmonella enterica subspecies enterica serotype Indiana OCC 597 after 18 hrs; assay type: functional, Salmonella enterica subsp. enterica serovar Indiana; details: OCC 597, 18 h; outline: as §1
[20] = Antibacterial activity against Salmonella enterica subspecies enterica serotype Infantis OCC 2133 after 18 hrs; assay type: functional, Salmonella enterica subsp. enterica serovar Infantis; details: OCC 2133, 18 h; outline: as §1
[21] = Antibacterial activity against Salmonella enterica subspecies enterica serotype Nottingham NCTC 7832 after 18 hrs; assay type: functional, Salmonella enterica subsp. enterica serovar Nottingham; details: NCTC 7832, 18 h; outline: as §1
[22] = Antibacterial activity against Salmonella enterica subspecies enterica serotype Poona NCTC 4840 after 18 hrs; assay type: functional, Salmonella enterica subsp. enterica serovar Poona; details: NCTC 4840, 18 h; outline: as §1
[23] = Antibacterial activity against Salmonella enterica subspecies enterica serotype Pullorum OCC 273 after 18 hrs; assay type: functional, Salmonella enterica subsp. enterica serovar Pullorum; details: OCC 273, 18 h; outline: as §1
Salmonella typhimurium = experiment: Antibacterial activity against Salmonella enterica subspecies enterica serotype typhimurium ATCC 14028 after 18 hrs; assay type: functional, Salmonella enterica subsp. enterica serovar Typhimurium; details: ATCC 14028, 18 h; outline: as §1
[24] = Antibacterial activity against Salmonella enterica subspecies enterica serotype Virchow NCTC 5742 after 18 hrs; assay type: functional, Salmonella enterica subsp. enterica serovar Virchow; details: NCTC 5742, 18 h; outline: as §1

**Q.** Which results are given for `OC[C@H]1O[C@H](Oc2cc(Cl)ccc2Oc2ccc(Cl)cc2Cl)[C@@H](O)[C@@H](O)[C@@H]1O`?
**A.** MIC (Staphylococcus aureus [1]): 2 to 8 µg/mL (≈ 4.43 to 17.7 µM); MIC (Staphylococcus aureus [2]): 2 to 8 µg/mL (≈ 4.43 to 17.7 µM); MIC (Staphylococcus aureus [3]): 2 to 8 µg/mL (≈ 4.43 to 17.7 µM); MIC (Staphylococcus aureus [4]): 2 to 8 µg/mL (≈ 4.43 to 17.7 µM); MIC (Staphylococcus aureus [5]): 2 to 8 µg/mL (≈ 4.43 to 17.7 µM); MIC (Staphylococcus aureus [6]): 2 to 8 µg/mL (≈ 4.43 to 17.7 µM); MIC (Staphylococcus aureus [7]): 2 to 8 µg/mL (≈ 4.43 to 17.7 µM); MIC (Staphylococcus aureus [8]): 2 to 8 µg/mL (≈ 4.43 to 17.7 µM); MIC [9]: 4 to 8 µg/mL (≈ 8.86 to 17.7 µM); MIC [10]: 4 to 8 µg/mL (≈ 8.86 to 17.7 µM); MIC [11]: 4 to 8 µg/mL (≈ 8.86 to 17.7 µM); MIC [12]: 8 µg/mL (≈ 17.7 µM); MIC [13]: 32 µg/mL (≈ 70.8 µM); MIC (Streptococcus agalactiae): 128 µg/mL (≈ 283 µM); MIC (Streptococcus pneumoniae [14]): 64 µg/mL (≈ 142 µM); MIC (Streptococcus pneumoniae [15]): 64 µg/mL (≈ 142 µM); MIC (Streptococcus pyogenes): 32 µg/mL (≈ 70.8 µM); MIC (Streptococcus viridans): 128 µg/mL (≈ 283 µM); MIC [16]: 16 to 64 µg/mL (≈ 35.4 to 142 µM); MIC [17]: 16 to 64 µg/mL (≈ 35.4 to 142 µM); MIC [18]: 16 to 64 µg/mL (≈ 35.4 to 142 µM); MIC (Salmonella enteritidis): 16 to 64 µg/mL (≈ 35.4 to 142 µM); MIC [19]: 16 to 64 µg/mL (≈ 35.4 to 142 µM); MIC [20]: 16 to 64 µg/mL (≈ 35.4 to 142 µM); MIC [21]: 16 to 64 µg/mL (≈ 35.4 to 142 µM); MIC [22]: 16 to 64 µg/mL (≈ 35.4 to 142 µM); MIC [23]: 16 to 64 µg/mL (≈ 35.4 to 142 µM); MIC (Salmonella typhimurium): 16 to 64 µg/mL (≈ 35.4 to 142 µM); MIC [24]: 16 to 64 µg/mL (≈ 35.4 to 142 µM)
